Test results from the M2OR odorant receptor database.

biological target: T1, UniProt Q8VGW5; conditions: stereoisomer not certain
T1 sequence (whole entry): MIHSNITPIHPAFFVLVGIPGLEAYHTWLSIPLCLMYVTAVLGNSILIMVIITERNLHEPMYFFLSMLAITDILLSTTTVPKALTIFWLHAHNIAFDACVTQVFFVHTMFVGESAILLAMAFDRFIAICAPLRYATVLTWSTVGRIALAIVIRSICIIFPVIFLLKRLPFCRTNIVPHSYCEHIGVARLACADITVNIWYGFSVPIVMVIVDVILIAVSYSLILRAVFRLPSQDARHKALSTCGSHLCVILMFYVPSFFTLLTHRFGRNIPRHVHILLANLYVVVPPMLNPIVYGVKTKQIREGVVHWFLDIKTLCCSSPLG
Outline: (§1)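 Each entry records the cell line, G-protein, co-transfected protein and tags used. Methods varied with the source, often transient luciferase assays in mammalian cell lines. A receptor–molecule pair is called responsive (active) if the original authors judged its signal statistically different from baseline and non-responsive (inactive) otherwise.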

With CCCCCCCO as the compound, how does the “odorant receptor agonist call” value read?
Its value is “inactive”.

CCCCCCCCC(=O)O was tested. Which “odorant receptor agonist call” value did it give?
The value was “inactive”.

Which “odorant receptor agonist call” value does the source give for CCCCCCCCO here?
The value was “inactive”.

How did the “odorant receptor agonist call” value turn out when CCCCCCCCCC(=O)[O-].[H+] was run?
The value was “inactive”.

How did the “odorant receptor agonist call” value turn out when CCCCCCO was run?
The value was “inactive”.

CCCCCCCCCO was tested. Which “odorant receptor agonist call” value did it give?
The value was “inactive”.

biological target: T2, UniProt Q8VGX3; conditions: stereoisomer not certain
T2 sequence (whole entry): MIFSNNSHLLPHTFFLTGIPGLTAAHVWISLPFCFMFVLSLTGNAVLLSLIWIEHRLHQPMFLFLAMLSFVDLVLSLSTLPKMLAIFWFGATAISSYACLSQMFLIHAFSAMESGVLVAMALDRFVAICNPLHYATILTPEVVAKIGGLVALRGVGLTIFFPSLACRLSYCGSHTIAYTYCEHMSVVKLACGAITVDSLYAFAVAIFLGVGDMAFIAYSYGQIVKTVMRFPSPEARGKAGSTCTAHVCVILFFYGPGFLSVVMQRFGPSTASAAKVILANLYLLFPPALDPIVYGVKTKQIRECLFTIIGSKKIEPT
Outline: as §1

Which “odorant receptor agonist call” value does the source give for CCCCCC=O here?
Its value is “inactive”.

Which “odorant receptor agonist call” value does the source give for CCCCCCCO here?
Its value is “inactive”.

With O=C1CCOc2ccccc21 as the compound, how does the “odorant receptor agonist call” value read?
Its value is “inactive”.

CCCCCCOC(C)=O was tested. Which “odorant receptor agonist call” value did it give?
Its value is “inactive”.

Which “odorant receptor agonist call” value does the source give for O=C(c1ccccc1)c1ccccc1 here?
The value was “inactive”.

CCCCCCCCC(=O)O was tested. Which “odorant receptor agonist call” value did it give?
Its value is “inactive”.

CC12CCC(CC1=O)C2(C)C (stereo unspecified) was tested. Which “odorant receptor agonist call” value did it give?
The value was “inactive”.

CCCCCCCCO was tested. Which “odorant receptor agonist call” value did it give?
Its value is “inactive”.

For CCCCC(C)=O, which “odorant receptor agonist call” value is on record?
Its value is “inactive”.

How did the “odorant receptor agonist call” value turn out when CCCCCCCCCS was run?
Its value is “inactive”.

Which “odorant receptor agonist call” value does the source give for CCCCCCCCCC(=O)[O-].[H+] here?
The value was “inactive”.

Which “odorant receptor agonist call” value does the source give for CCCCCCO here?
The value was “inactive”.

Which “odorant receptor agonist call” value does the source give for CC(=O)OCc1ccccc1 here?
Its value is “inactive”.

CCCCCCCCCO was tested. Which “odorant receptor agonist call” value did it give?
The value was “inactive”.

With CCCCCCC(C)=O as the compound, how does the “odorant receptor agonist call” value read?
The value was “inactive”.

How did the “odorant receptor agonist call” value turn out when CCCCOC=O was run?
The value was “inactive”.

CCCCCOC(=O)CCCCC was tested. Which “odorant receptor agonist call” value did it give?
Its value is “inactive”.

biological target: T3, UniProt Q8VGX5; conditions: stereoisomer not certain
T3 sequence (whole entry): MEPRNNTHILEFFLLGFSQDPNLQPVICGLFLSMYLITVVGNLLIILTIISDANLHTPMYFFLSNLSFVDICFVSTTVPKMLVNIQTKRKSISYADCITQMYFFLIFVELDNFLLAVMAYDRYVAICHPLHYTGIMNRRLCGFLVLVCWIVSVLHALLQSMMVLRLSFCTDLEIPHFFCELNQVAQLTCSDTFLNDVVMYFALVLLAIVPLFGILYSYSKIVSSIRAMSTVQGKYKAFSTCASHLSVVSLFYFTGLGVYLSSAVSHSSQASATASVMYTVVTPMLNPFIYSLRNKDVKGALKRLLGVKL
Outline: as §1

With O=c1ccc2ccccc2o1 as the compound, how does the “odorant receptor agonist call” value read?
The value was “active”.

For CCCCCC=O, which “odorant receptor agonist call” value is on record?
Its value is “inactive”.

With CCCCCCCO as the compound, how does the “odorant receptor agonist call” value read?
Its value is “inactive”.

Which “odorant receptor agonist call” value does the source give for O=C1CCOc2ccccc21 here?
Its value is “active”.

How did the “odorant receptor agonist call” value turn out when CCCCCCOC(C)=O was run?
Its value is “inactive”.

How did the “odorant receptor agonist call” value turn out when O=C(c1ccccc1)c1ccccc1 was run?
Its value is “inactive”.

For CCCCCCCCC(=O)O, which “odorant receptor agonist call” value is on record?
The value was “inactive”.

For CC12CCC(CC1=O)C2(C)C (stereo unspecified), which “odorant receptor agonist call” value is on record?
The value was “active”.

How did the “odorant receptor agonist call” value turn out when CCCCCCCCO was run?
The value was “inactive”.

Which “odorant receptor agonist call” value does the source give for CCCCC(C)=O here?
Its value is “inactive”.

For CCCCCCCCCS, which “odorant receptor agonist call” value is on record?
The value was “inactive”.

With CCCCCCCCCC(=O)[O-].[H+] as the compound, how does the “odorant receptor agonist call” value read?
Its value is “inactive”.

With CCCCCCO as the compound, how does the “odorant receptor agonist call” value read?
The value was “inactive”.

CC(=O)OCc1ccccc1 was tested. Which “odorant receptor agonist call” value did it give?
The value was “active”.

For CCCCCCCCCO, which “odorant receptor agonist call” value is on record?
Its value is “inactive”.

CCCCCCC(C)=O was tested. Which “odorant receptor agonist call” value did it give?
Its value is “inactive”.

CCCCOC=O was tested. Which “odorant receptor agonist call” value did it give?
The value was “inactive”.

Which “odorant receptor agonist call” value does the source give for CCCCCOC(=O)CCCCC here?
The value was “inactive”.
